Results on 7 compounds are retold here after ChEMBL document CHEMBL3120107, “Cytotoxic cardiac glycosides and coumarins from Antiaris toxicaria” (2014).

Values after ≈ are worked out from the molar mass of the structure shown.

Assay [1] in a line: Cytotoxicity against human KBVIN cells assessed as growth inhibition after 72 hrs by SRB assay. It is filed as functional. The conditions noted are these: Homo sapiens, KBVIN, 72 h; read-out: ED50 (the source's name). An outline of the steps: (§1)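 Sulforhodamine B assay run by NCI-validated procedure. Cells grown at 37 °C under humidified 5% CO2 in RPMI-1640 with 25 mM HEPES, […] (w/v) sodium bicarbonate, 10% (v/v) FBS and 100 μg/mL kanamycin. Compounds came from DMSO stocks, with final DMSO ≤ 1% (v/v). Continuous exposure for 72 h. ED50 (μg/mL, 50% cell-number reduction) interpolated from dose-response data. Triplicate tests. Doxorubicin served as positive control.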
A general note: The SRB assay estimates cell density from bound dye.

A further assay has as its system CAKI-1. As to the kind of experiment: Cytotoxicity against human CAKI-1 cells assessed as growth inhibition after 72 hrs by SRB assay. It is filed as functional. The conditions noted are these: Homo sapiens, CAKI-1, 72 h; read-out: ED50 (the source's name). A digest of the protocol: as §1
The next assay relates to KB. Briefly: Cytotoxicity against human KB cells assessed as growth inhibition after 72 hrs by SRB assay. It is filed as functional. The conditions noted are these: Homo sapiens, KB, 72 h; read-out: ED50 (the source's name). An outline of the steps:
as §1

The next assay concerns A549. As to the kind of experiment: Cytotoxicity against human A549 cells assessed as growth inhibition after 72 hrs by SRB assay. The conditions noted are these: Homo sapiens, A549, 72 h; read-out: ED50 (the source's name). It is filed as functional. An outline of the steps:
as §1

Another assay has as its system 1A9. Briefly: Cytotoxicity against human 1A9 cells assessed as growth inhibition after 72 hrs by SRB assay. The conditions noted are these: Homo sapiens, 1A9, 72 h; read-out: ED50 (the source's name). The class given is functional. A digest of the protocol:
as §1

The subject of a further assay is MCF7. Briefly: Cytotoxicity against human MCF7 cells assessed as growth inhibition after 72 hrs by SRB assay. The conditions noted are these: Homo sapiens, MCF7, 72 h; read-out: ED50 (the source's name). It is filed as functional. A digest of the protocol: as §1
In a further assay the test system is SK-MEL-2. As to the kind of experiment: Cytotoxicity against human SK-MEL-2 cells assessed as growth inhibition after 72 hrs by SRB assay. The class given is functional. The conditions noted are these: Homo sapiens, SK-MEL-2, 72 h; read-out: ED50 (the source's name). An outline of the steps:
as §1

The next assay has as its system PC-3. As to the kind of experiment: Cytotoxicity against human PC3 cells assessed as growth inhibition after 72 hrs by SRB assay. The conditions noted are these: Homo sapiens, PC-3, 72 h; read-out: ED50 (the source's name). It is filed as functional. An outline of the steps:
as §1

The nature of assay [2]: Cytotoxicity against human […] cells assessed as growth inhibition after 72 hrs by SRB assay. The class given is functional. The conditions noted are these: Homo sapiens, HCT9, 72 h; read-out: ED50 (the source's name). An outline of the steps:
as §1

Assay [3] can be described thus: Cytotoxicity against human U87MG cells assessed as growth inhibition after 72 hrs by SRB assay. The conditions noted are these: Homo sapiens, U-87 MG, 72 h; read-out: ED50 (the source's name). It is filed as functional, U-87MG ATCC. An outline of the steps:
as §1

As for `C[C@@H]1O[C@H](O[C@H]2CC[C@]3(C)[C@H]4CC[C@]5(C)[C@@H](C6=CC(=O)OC6)CC[C@]5(O)[C@@H]4CC[C@]3(O)C2)[C@H](O)[C@H](O)[C@H]1O` [PERIPLORHAMNOSIDE], the EC50 is 0.02 µg/mL (≈ 0.0373 µM) in [1]; 0.014 µg/mL (≈ 0.0261 µM) with CAKI-1; 0.054 µg/mL (≈ 0.101 µM) with KB; 0.012 µg/mL (≈ 0.0224 µM) in the assay with A549; 0.012 µg/mL (≈ 0.0224 µM) in the assay with 1A9; 0.018 µg/mL (≈ 0.0335 µM) in the assay with MCF7. The EC50 with SK-MEL-2 is 0.017 µg/mL (≈ 0.0317 µM); in the assay with PC-3 it was 0.021 µg/mL (≈ 0.0391 µM); in assay [2], 0.044 µg/mL (≈ 0.082 µM); in assay [3] it was 0.082 µg/mL (≈ 0.153 µM).

`C[C@@H]1O[C@@H](O[C@@H]2CC[C@@]3(CO)[C@H](CC[C@@H]4[C@@H]3CC[C@]3(C)[C@@H](C5=CC(=O)OC5)CC[C@]43O)C2)[C@H](O)[C@H](O)[C@H]1O[C@@H]1O[C@H](CO)[C@@H](O)[C@H](O)[C@H]1O` [ANTIAROSIDE D]: the EC50 in assay [1] worked out at 1.9 µg/mL (≈ 2.72 µM); with CAKI-1 it was 0.93 µg/mL (≈ 1.33 µM); with KB it was 1.7 µg/mL (≈ 2.43 µM); in the assay with A549, 0.38 µg/mL (≈ 0.544 µM); with 1A9 it was 0.74 µg/mL (≈ 1.06 µM); in the assay with MCF7, 1 µg/mL (≈ 1.43 µM). In addition, the EC50 in the assay on SK-MEL-2 turned out to be 0.31 µg/mL (≈ 0.444 µM); in the assay on PC-3 it was 0.53 µg/mL (≈ 0.758 µM); in [2], 1.9 µg/mL (≈ 2.72 µM); in assay [3] it was 4.2 µg/mL (≈ 6.01 µM).

Turning to `C[C@@H]1O[C@H](O[C@H]2CC[C@@]3(C=O)[C@H](CC[C@@H]4[C@@H]3CC[C@]3(C)[C@@H](C5=CC(=O)OC5)CC[C@]43O)C2)[C@H](O)[C@H](O)[C@H]1O` [MALAYOSIDE], the EC50 is 0.32 µg/mL (≈ 0.599 µM) in assay [1]; 0.073 µg/mL (≈ 0.137 µM) with CAKI-1; 0.3 µg/mL (≈ 0.561 µM) with KB; 0.08 µg/mL (≈ 0.15 µM) in the assay on A549; 0.076 µg/mL (≈ 0.142 µM) in the assay with 1A9; 0.19 µg/mL (≈ 0.355 µM) with MCF7. In addition, the EC50 in the assay with SK-MEL-2 was found to be 0.62 µg/mL (≈ 1.16 µM); with PC-3, 0.11 µg/mL (≈ 0.206 µM); in assay [2], 0.18 µg/mL (≈ 0.337 µM); in assay [3], 0.37 µg/mL (≈ 0.692 µM).

In the case of `C[C@H]1O[C@H](O[C@H]2CC[C@]3(C=O)[C@H]4CC[C@]5(C)[C@@H](C6=CC(=O)OC6)CC[C@]5(O)[C@@H]4CC[C@]3(O)C2)[C@H](O)[C@H](O[C@@H]2O[C@H](CO)[C@@H](O)[C@H](O)[C@H]2O)[C@@H]1O` [GLUCOSTROPHALLOSIDE], the EC50 in [1] turned out to be 0.083 µg/mL (≈ 0.116 µM); in the assay with CAKI-1, 0.065 µg/mL (≈ 0.0912 µM); in the assay on KB, 0.12 µg/mL (≈ 0.168 µM); in the assay with A549, 0.038 µg/mL (≈ 0.0533 µM); with 1A9, 0.057 µg/mL (≈ 0.08 µM); in the assay with MCF7, 0.096 µg/mL (≈ 0.135 µM). For the same compound, the EC50 was 0.12 µg/mL (≈ 0.168 µM) in the assay on SK-MEL-2, 0.084 µg/mL (≈ 0.118 µM) in the assay with PC-3, 0.13 µg/mL (≈ 0.182 µM) in assay [2] and 0.15 µg/mL (≈ 0.21 µM) in assay [3].

On to `C[C@@H]1O[C@@H](O[C@H]2CC[C@]3(C=O)[C@H]4CC[C@]5(C)[C@@H](C6=CC(=O)OC6)CC[C@]5(O)[C@@H]4CC[C@]3(O)C2)[C@H](O)[C@H](O)[C@H]1O[C@@H]1O[C@H](CO)[C@@H](O)[C@H](O)[C@H]1O` [CONVALLOSIDE], for which the EC50 in assay [1] amounted to 0.18 µg/mL (≈ 0.253 µM); with CAKI-1, 0.071 µg/mL (≈ 0.0996 µM); in the assay with KB, 0.2 µg/mL (≈ 0.281 µM); in the assay on A549, 0.07 µg/mL (≈ 0.0982 µM); in the assay on 1A9, 0.072 µg/mL (≈ 0.101 µM); in the assay on MCF7, 0.15 µg/mL (≈ 0.21 µM). The EC50 with SK-MEL-2 was 0.42 µg/mL (≈ 0.589 µM); in the assay on PC-3 it was 0.095 µg/mL (≈ 0.133 µM); in assay [2], 0.2 µg/mL (≈ 0.281 µM); in [3] it was 0.4 µg/mL (≈ 0.561 µM).

For `C[C@H]1O[C@@H](O[C@H]2CC[C@]3(C=O)[C@H]4CC[C@]5(C)[C@@H](C6=CC(=O)OC6)CC[C@]5(O)[C@@H]4CC[C@]3(O)C2)[C@H](O)[C@H](O)[C@H]1O` [DESGLUCOCHEIROTOXIN], the EC50 in assay [1] was determined as 0.018 µg/mL (≈ 0.0327 µM); in the assay with CAKI-1 it was 0.014 µg/mL (≈ 0.0254 µM); with KB, 0.044 µg/mL (≈ 0.0799 µM); in the assay with A549 it was 0.0092 µg/mL (≈ 0.0167 µM); in the assay with 1A9 it was 0.012 µg/mL (≈ 0.0218 µM); in the assay with MCF7 it was 0.015 µg/mL (≈ 0.0272 µM). Further, the EC50 stood at 0.015 µg/mL (≈ 0.0272 µM) with SK-MEL-2, 0.018 µg/mL (≈ 0.0327 µM) with PC-3, 0.044 µg/mL (≈ 0.0799 µM) in assay [2] and 0.054 µg/mL (≈ 0.0981 µM) in assay [3].

`C[C@@H]1O[C@H](O[C@@H]2CC[C@]3(C=O)[C@H]4CC[C@]5(C)[C@@H](C6=CC(=O)OC6)CC[C@]5(O)[C@@H]4CC[C@]3(O)C2)[C@H](O)[C@H](O)[C@H]1O` [ANTIAROSIDE C]: the EC50 in [1] was determined as 1.6 µg/mL (≈ 2.91 µM); in the assay on CAKI-1 it was 0.32 µg/mL (≈ 0.581 µM); in the assay on KB, 1.5 µg/mL (≈ 2.72 µM); in the assay on A549 it was 0.48 µg/mL (≈ 0.872 µM); in the assay with 1A9, 0.39 µg/mL (≈ 0.708 µM); with MCF7, 1.4 µg/mL (≈ 2.54 µM). The EC50 worked out at 0.26 µg/mL (≈ 0.472 µM) in the assay with SK-MEL-2, 0.42 µg/mL (≈ 0.763 µM) in the assay on PC-3, 1.5 µg/mL (≈ 2.72 µM) in assay [2] and 1.7 µg/mL (≈ 3.09 µM) in assay [3].
